# Measured values as given in ChEMBL document CHEMBL4627381, “Licochalcone A Selectively Resensitizes ABCG2-Overexpressing Multidrug-Resistant Cancer Cells to Chemotherapeutic Drugs” (J Nat Prod, 2020).
# Assays:
# S1 [1] = test: Effect on mitoxantrone-induced cytotoxicity against human S1 cells assessed as fold change in mitoxantrone IC50 at 2 uM after 72 hrs by MTT assay relative to mitoxantrone IC50; assay type: functional
# How it was run: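 Parental S1 colon and H460 lung cancer cells were exposed for 72 h to a mitoxantrone or topotecan concentration series, with or without modulator at 0.5–3.0 μM, and read by MTT. Fold-reversal is IC50 without modulator divided by IC50 with modulator, taken from dose-response curves of three independent experiments.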
# HEK293 [2] = test: Induction of pheophorbide A accumulation in HEK293 cells at 20 uM incubated for 1 hr by FACScan flow cytometry; assay type: cell-based; details: human, hek293, 1 h
# How it was run: (§1)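 Cells held drug-free 7 days. 3 × 10^5 cells were suspended in IMDM with 5% FCS and loaded with pheophorbide A (ex 395/em 670 nm) for 1 h, with or without LCA (20 μM for single-concentration accumulation) or Ko143 3 μM as reference. Read immediately by flow cytometry. Efflux inhibition was run over a concentration range; mean ± SD of three experiments.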
# [3] = biological target: T1, Broad substrate specificity ATP-binding cassette transporter ABCG2 (Homo sapiens, UniProt Q9UNQ0); test: Reversal of human ABCG2-mediated multidrug resistance in HEK293/R482 cells assessed as fold-change in topotecan IC50 at 0.5 uM after 72 hrs by CCK8 relative to topotecan IC50; assay type: cell-based
# T1 sequence (Q9UNQ0 whole entry): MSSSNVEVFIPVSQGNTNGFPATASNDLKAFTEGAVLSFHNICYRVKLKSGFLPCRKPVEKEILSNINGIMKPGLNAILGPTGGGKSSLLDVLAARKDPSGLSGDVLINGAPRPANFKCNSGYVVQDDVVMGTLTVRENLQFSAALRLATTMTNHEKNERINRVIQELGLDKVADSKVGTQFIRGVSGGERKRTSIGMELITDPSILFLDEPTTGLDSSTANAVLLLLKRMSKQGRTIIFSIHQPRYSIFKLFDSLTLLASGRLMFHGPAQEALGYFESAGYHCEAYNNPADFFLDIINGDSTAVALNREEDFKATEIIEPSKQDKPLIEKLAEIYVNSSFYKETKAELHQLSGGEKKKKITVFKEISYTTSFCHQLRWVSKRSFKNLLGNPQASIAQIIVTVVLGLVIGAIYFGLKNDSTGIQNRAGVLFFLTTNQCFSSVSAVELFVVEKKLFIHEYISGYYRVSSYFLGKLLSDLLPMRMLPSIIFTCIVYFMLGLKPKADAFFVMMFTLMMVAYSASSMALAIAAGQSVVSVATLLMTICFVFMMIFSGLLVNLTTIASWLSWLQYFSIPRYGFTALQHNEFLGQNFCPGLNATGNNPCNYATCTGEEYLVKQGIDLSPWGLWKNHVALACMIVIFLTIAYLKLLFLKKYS
# How it was run: (§2)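 Cells were seeded at 5000/well for 24 h, then given colchicine, etoposide, mitoxantrone or topotecan ± non-toxic modulator (0.5–3.0 μM) for 72 h, with DMSO up to 0.5%. IC50 came from fitted curves (mean ± SD, three experiments). Fold-reversal = IC50 without modulator ÷ IC50 with modulator.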
# HEK293 [4] = test: Effect on mitoxantrone-induced cytotoxicity against HEK293 cells assessed as fold change in mitoxantrone IC50 at 2 uM after 72 hrs by CCK8 assay relative to mitoxantrone IC50; assay type: cell-based; details: human, hek293, 72 h
# How it was run: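 Reversal assay in parental pcDNA-HEK293 and transfected HEK293 lines (ABCB1 for colchicine, ABCC1 for etoposide, ABCG2 for mitoxantrone/topotecan). Substrate drug series was given with or without nontoxic modulator (0.5, 1.0, 2.0 or 3.0 μM) for 72 h, with a CCK-8 read-out. Fold-reversal is substrate IC50 without modulator divided by IC50 with modulator. Three independent experiments.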
# S1 [5] = test: Induction of apoptosis in human S1 cells assessed as late apoptotic cells at 10 uM incubated for 48 hrs in presence of topotecan by annexin V/propidium iodide staining based flow cytometry (reference value: 3.6%); assay type: functional
# How it was run: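 S1 cells were exposed for 48 h to DMSO, 10 μM compound, 5 μM topotecan, or 5 μM topotecan plus 10 μM compound. They were then stained with 1.25 μg/mL annexin V–FITC and 0.1 mg/mL PI for 15 min at room temperature. 10000 cells per sample were analysed by flow cytometry; three independent experiments.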
# [6] = biological target: T1, Broad substrate specificity ATP-binding cassette transporter ABCG2; test: Modulation of ABCG2 (unknown origin) expressed in H460-MX20 cells assessed as increase in intracellular pheophorbide A accumulation at 20 uM incubated for 1 hr by FACScan flow cytometry; assay type: cell-based; how it was run: as §1
# S1 [7] = test: Induction of apoptosis in human S1 cells assessed as viable cells at 10 uM incubated for 48 hrs by annexin V/propidium iodide staining based flow cytometry (reference value: 94.1%); assay type: functional; details: S1, 48 h, read-out: Activity
# [8] = biological target: T1, Broad substrate specificity ATP-binding cassette transporter ABCG2; test: Reversal of ABCG2 (unknown origin)-mediated multidrug resistance in human S1-M1-80 cells assessed as fold-change in mitoxantrone IC50 at 3 uM after 72 hrs by MTT assay relative to mitoxantrone IC50; assay type: cell-based; details: s1-m1-80, 72 h
# How it was run: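 MTT readout in S1-M1-80 colon cancer cells (mitoxantrone-selected, held in 80 μM mitoxantrone, then drug-free 7 days before assay). Cells were seeded at 5000/well for 24 h, then given increasing mitoxantrone or topotecan with DMSO or non-toxic modulator for 72 h at 37 °C. IC50 came from fitted dose-response curves (at least three independent experiments). Fold-reversal = IC50 without modulator ÷ IC50 with modulator.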
# [9] = biological target: T1, Broad substrate specificity ATP-binding cassette transporter ABCG2; test: Reversal of ABCG2 (unknown origin)-mediated multidrug resistance in human H460-MX20 cells assessed as fold change in topotecan IC50 at 2 uM after 72 hrs by MTT assay relative to topotecan IC50; assay type: cell-based
# How it was run: (§3)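 Cells held drug-free 7 days, seeded at 5000 per well for 24 h, then exposed 72 h to mitoxantrone or topotecan dilutions with DMSO (≤0.5%), LCA 0.5–3.0 μM, or Ko143 1.0 μM. Viability was read by MTT. IC50 came from fitted dose-response curves of three independent experiments. Fold-reversal = IC50 without modulator divided by IC50 with modulator.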
# [10] = biological target: Multidrug resistance-associated protein 1 (Homo sapiens, UniProt P33527); test: Reversal of human ABCC1-mediated multidrug resistance in HEK293/MRP1 cells assessed as fold-change in etoposide IC50 at 1 uM after 72 hrs by CCK8 relative to etoposide IC50; assay type: cell-based; how it was run: as §2
# Chain of Multidrug resistance-associated protein 1 (P33527 whole entry): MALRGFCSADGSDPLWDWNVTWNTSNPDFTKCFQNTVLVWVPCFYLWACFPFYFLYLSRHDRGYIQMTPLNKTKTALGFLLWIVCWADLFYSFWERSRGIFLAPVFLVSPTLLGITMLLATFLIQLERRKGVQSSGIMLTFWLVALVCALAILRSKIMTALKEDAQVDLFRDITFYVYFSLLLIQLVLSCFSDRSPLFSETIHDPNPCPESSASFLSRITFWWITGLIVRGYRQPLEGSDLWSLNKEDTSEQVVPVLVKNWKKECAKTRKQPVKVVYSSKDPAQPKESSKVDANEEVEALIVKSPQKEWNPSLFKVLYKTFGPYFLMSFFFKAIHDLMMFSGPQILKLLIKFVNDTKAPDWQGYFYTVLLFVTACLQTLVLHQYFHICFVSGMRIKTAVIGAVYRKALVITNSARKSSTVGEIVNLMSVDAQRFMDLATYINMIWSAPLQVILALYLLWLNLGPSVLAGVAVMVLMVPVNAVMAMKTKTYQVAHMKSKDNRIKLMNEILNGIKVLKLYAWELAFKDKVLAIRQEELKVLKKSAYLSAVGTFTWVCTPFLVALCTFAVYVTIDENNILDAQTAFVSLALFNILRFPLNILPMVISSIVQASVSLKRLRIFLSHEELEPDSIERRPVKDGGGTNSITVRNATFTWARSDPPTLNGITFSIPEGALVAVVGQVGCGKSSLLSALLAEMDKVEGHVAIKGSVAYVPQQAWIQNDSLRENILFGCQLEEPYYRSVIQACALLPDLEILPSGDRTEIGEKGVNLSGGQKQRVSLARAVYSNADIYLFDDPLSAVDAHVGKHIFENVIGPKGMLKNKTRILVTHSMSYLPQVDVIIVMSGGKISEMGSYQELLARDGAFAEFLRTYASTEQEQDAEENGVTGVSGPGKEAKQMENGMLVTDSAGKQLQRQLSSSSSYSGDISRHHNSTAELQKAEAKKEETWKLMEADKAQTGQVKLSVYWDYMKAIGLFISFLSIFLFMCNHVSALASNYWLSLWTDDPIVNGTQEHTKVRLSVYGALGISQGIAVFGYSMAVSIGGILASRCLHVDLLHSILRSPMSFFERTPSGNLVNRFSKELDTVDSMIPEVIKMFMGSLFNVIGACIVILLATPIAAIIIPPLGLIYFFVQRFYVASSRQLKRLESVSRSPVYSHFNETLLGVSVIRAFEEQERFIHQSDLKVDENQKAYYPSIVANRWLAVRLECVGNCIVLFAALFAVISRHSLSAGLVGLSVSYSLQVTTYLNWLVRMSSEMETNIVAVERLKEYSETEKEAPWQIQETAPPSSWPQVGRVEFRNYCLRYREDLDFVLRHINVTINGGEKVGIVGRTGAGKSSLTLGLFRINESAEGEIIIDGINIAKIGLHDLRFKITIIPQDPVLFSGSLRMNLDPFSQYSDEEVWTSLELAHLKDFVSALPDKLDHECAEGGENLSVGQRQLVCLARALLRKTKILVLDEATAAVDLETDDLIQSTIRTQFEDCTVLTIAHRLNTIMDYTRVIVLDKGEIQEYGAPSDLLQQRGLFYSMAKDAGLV
# [11] = biological target: T1, Broad substrate specificity ATP-binding cassette transporter ABCG2; test: Reversal of ABCG2 (unknown origin)-mediated multidrug resistance in human H460-MX20 cells assessed as fold change in mitoxantrone IC50 at 1 uM after 72 hrs by MTT assay relative to mitoxantrone IC50; assay type: cell-based; how it was run: as §3
# NCI-H460 = test: Cytotoxicity against human H460 cells after 72 hrs by MTT assay; assay type: functional, cell-based; details: NCI-H460, 72 h
# How it was run: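 Cells seeded at 5000/well, allowed 24 h, then exposed to a concentration series for 72 h at 37 °C in DMSO vehicle (up to 0.5% v/v). HEK293 lines were read with CCK-8 and cancer lines with MTT. IC50 was taken from fitted dose-response curves over at least three independent experiments. Lines were kept drug-free for 7 days before assay.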
# [12] = biological target: T1, Broad substrate specificity ATP-binding cassette transporter ABCG2; test: Reversal of human ABCG2-mediated multidrug resistance in HEK293/R482 cells assessed as potentiation of mitoxantrone-induced cytotoxicity after 72 hrs by CCK8 assay; assay type: cell-based; how it was run: as §2
compound,measurement,setting,value
C=CC(C)(C)c1cc(/C=C/C(=O)c2ccc(O)cc2)c(OC)cc1O [LICOAGROCHACONE A],fold change (FC),S1 [1],1.1
same,Activity,HEK293 [2],Non-Toxic
same,fold change (FC),[3],2.2
same,fold change (FC),HEK293 [4],1
same,Activity,S1 [5],22.5%
same,Activity,[6],Active
same,viability at 10 µM,S1 [7],95.4%
same,fold change (FC),[8],48.1
same,fold change (FC),[9],8.9
same,fold change (FC),[10],1.3
same,fold change (FC),[11],13.4
same,IC50,NCI-H460,10 to 50 µM
same,Activity,[12],Dose-dependent effect
